Results: ChEMBL document CHEMBL1121580, “Comparison of biological effects of N-alkylated congeners of beta-phenethylamine derived from 2-aminotetralin, 2-aminoindan, and 6-aminobenzocycloheptene” (1980)
Activity calls are given as the source filed them. No cut-off for these calls is given here.

Species on record: Canis familiaris
Assay: Evaluated for inhibition of pressor response during carotid occlusion in dog at 0.5; IA = inactive
Assay type: functional, organism-based
Conditions: Canis lupus familiaris

Structure (SMILES) | ED50
CN(C)C1CCCc2ccccc2C1 (configuration not stated) | inactive

Tested on: Canis familiaris
Assay: Evaluated for inhibition of pressor response during carotid occlusion in dog at 0.5 mg/kg; IA = inactive
Assay type: functional, organism-based
Parameters: dose 0.5 mg/kg
Conditions: Canis lupus familiaris

Structure (SMILES) | ED50
CC(C)NC1CCCc2ccccc2C1 (configuration not stated) | inactive

Species on record: Mus musculus
Assay: (§1) Evaluated for drug-induced inhibition of exploratory activity in mouse
Assay type: functional
Parameters: concentration or dose not given beside the values
Conditions: not given
Procedure, shortened: (§2)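 Male Swiss-Webster mice (20–30 g) were acclimated for several days and tested in groups of three in an activity meter. Dosing was 10 mg/kg ip immediately before cage entry; controls got water on each test day. Counts from the 18 min starting at 6 min were summed as % reduction vs control. Three groups per compound; one-way ANOVA, Scheffé.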

Structure (SMILES) | Reduction
CCNC1CCc2ccccc2C1.Cl (configuration not stated) | 76.4%
Cl.NC1Cc2ccccc2C1 | 76%
Cl.NC1CCc2ccccc2C1 (configuration not stated) | 55.1%
CCCN(CCC)C1Cc2ccccc2C1.Cl | 64%
CCCCN(CCCC)C1Cc2ccccc2C1.Cl | 8.4%
CCN(CC)C1Cc2ccccc2C1.Cl | 50.6%
CNC1Cc2ccccc2C1.Cl | 80.3%
CCCN(CCC)C1CCc2ccccc2C1.Cl (configuration not stated) | 76.5%
CN(C)C1CCc2ccccc2C1.Cl (configuration not stated) | 88.1%
CC(C)N(C)C1CCc2ccccc2C1.Cl (configuration not stated) | 79.7%
CCCNC1CCc2ccccc2C1.Cl (configuration not stated) | 79%
CC(C)N(C)C1Cc2ccccc2C1.Cl | 64%
CC(C)NC1Cc2ccccc2C1.Cl | 2.8%
CCCCNC1Cc2ccccc2C1.Cl | 7.1%
CCNC1Cc2ccccc2C1.Cl | 73.6%
Br.CCCCN(CCCC)C1CCc2ccccc2C1 (configuration not stated) | 0.8%
CCCNC1Cc2ccccc2C1.Cl | 21.9%
CCN(CC)C1CCc2ccccc2C1.Cl (configuration not stated) | 73.4%

Species on record: Mus musculus
Assay: Evaluated for analgesic activity and increase in reaction time in mouse by hotplate assay
Assay type: functional
Parameters: unit not given beside the values
Conditions: not given
Procedure, shortened: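 Male Swiss-Webster mice (20–30 g) got 10 mg/kg ip 10 min before a single exposure to a 55 ± 0.5 °C hot plate. End point was jumping or paw licking. Ten mice per drug, plus 10 saline controls each test day; also run after naloxone 5 mg/kg ip pretreatment. Mean latency (s) ± SEM; grouped Student's t test vs control.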

Structure (SMILES) | Activity
CCNC1CCc2ccccc2C1.Cl (configuration not stated) | 29.6
Cl.NC1Cc2ccccc2C1 | 35.8
Cl.NC1CCc2ccccc2C1 (configuration not stated) | 25.6
CC(C)NC1CCc2ccccc2C1.Cl (configuration not stated) | 27
CCCN(CCC)C1Cc2ccccc2C1.Cl | 22
CCCCN(CCCC)C1Cc2ccccc2C1.Cl | 11.7
CCN(CC)C1Cc2ccccc2C1.Cl | 33.9
CNC1Cc2ccccc2C1.Cl | 28.6
CCCN(CCC)C1CCc2ccccc2C1.Cl (configuration not stated) | 29.2
CN(C)C1CCc2ccccc2C1.Cl (configuration not stated) | 24.2
CC(C)N(C)C1CCc2ccccc2C1.Cl (configuration not stated) | 20.6
CCCCNC1CCc2ccccc2C1.Cl (configuration not stated) | 17.6
CCCNC1CCc2ccccc2C1.Cl (configuration not stated) | 18.9
CC(C)N(C)C1Cc2ccccc2C1.Cl | 29.4
CC(C)NC1Cc2ccccc2C1.Cl | 17.8
CNC1CCc2ccccc2C1.Cl (configuration not stated) | 16
CCCCNC1Cc2ccccc2C1.Cl | 17.7
CCNC1Cc2ccccc2C1.Cl | 22.1
Br.CCCCN(CCCC)C1CCc2ccccc2C1 (configuration not stated) | 12
CCCNC1Cc2ccccc2C1.Cl | 15
CCN(CC)C1CCc2ccccc2C1.Cl (configuration not stated) | 33.5

Species on record: Canis familiaris
Assay: Evaluated for inhibition of pressor response during carotid occlusion in dog; IA = inactive
Assay type: functional, organism-based
Conditions: Canis lupus familiaris
Procedure, shortened: (§3)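 Dogs (8–15 kg) under thiopental sodium 15 mg/kg iv, then barbital sodium 200 mg/kg. Pressor response to bilateral carotid occlusion was monitored at least 1 h per dose. Doses changed by 0.48 log interval once responses returned to control. At least five dogs per compound; value is the calculated amount giving 50% inhibition of the pressor response.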

Structure (SMILES) | ED50
CN(C)C1CCc2ccccc2C1.Cl (configuration not stated) | inactive

Species on record: Canis familiaris
Assay: Evaluated for inhibition of pressor response during carotid occlusion in dog
Assay type: functional
Conditions: Canis lupus familiaris
Procedure, shortened: as §3

Structure (SMILES) | ED50
CCCN(CCC)C1CCc2ccccc2C1.Cl (configuration not stated) | 0.22 µmol/kg
CCCNC1CCc2ccccc2C1.Cl (configuration not stated) | 3.38 µmol/kg

Species on record: Rattus norvegicus
Assay: Evaluated for induce circling behavior in the rat expressed as rotational behavior (turns/h)
Assay type: functional
Conditions: not given
Procedure, shortened: (§4)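 Used male Sprague-Dawley rats (200–300 g) with unilateral substantia nigra 6-hydroxydopamine lesions. A single 10 mg/kg sc dose was given to four rats at the start of a 1-h automatic recording. Turns/h were recorded with direction (ipsilateral or contralateral); a mean above 100 counted as substantial circling.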

Structure (SMILES) | Activity
CCNC1CCc2ccccc2C1.Cl (configuration not stated) | 508 turns hr-1
Cl.NC1Cc2ccccc2C1 | 27 turns hr-1
CN(C)C1Cc2ccccc2C1.Cl | 23 turns hr-1
Cl.NC1CCc2ccccc2C1 (configuration not stated) | 104 turns hr-1
CCCN(CCC)C1Cc2ccccc2C1.Cl | 289 turns hr-1
CCCCN(CCCC)C1Cc2ccccc2C1.Cl | 2 turns hr-1
CCN(CC)C1Cc2ccccc2C1.Cl | 304 turns hr-1
CNC1Cc2ccccc2C1.Cl | 6 turns hr-1
CCCN(CCC)C1CCc2ccccc2C1.Cl (configuration not stated) | 734 turns hr-1
CN(C)C1CCc2ccccc2C1.Cl (configuration not stated) | 53 turns hr-1
CC(C)N(C)C1CCc2ccccc2C1.Cl (configuration not stated) | 16 turns hr-1
CCCCNC1CCc2ccccc2C1.Cl (configuration not stated) | 7 turns hr-1
CCCNC1CCc2ccccc2C1.Cl (configuration not stated) | 804 turns hr-1
CC(C)N(C)C1Cc2ccccc2C1.Cl | 15 turns hr-1
CC(C)NC1Cc2ccccc2C1.Cl | 25 turns hr-1
CNC1CCc2ccccc2C1.Cl (configuration not stated) | 263 turns hr-1
CCCCNC1Cc2ccccc2C1.Cl | 3 turns hr-1
CCNC1Cc2ccccc2C1.Cl | 17 turns hr-1
Br.CCCCN(CCCC)C1CCc2ccccc2C1 (configuration not stated) | 4 turns hr-1
CCCNC1Cc2ccccc2C1.Cl | 6 turns hr-1
CCN(CC)C1CCc2ccccc2C1.Cl (configuration not stated) | 501 turns hr-1

Species on record: Canis familiaris
Assay: Evaluated for inhibition of pressor response during carotid occlusion in dog.
Assay type: functional
Conditions: Canis lupus familiaris
Procedure, shortened: as §3

Structure (SMILES) | ED50
CCNC1CCc2ccccc2C1.Cl (configuration not stated) | 0.52 µmol/kg

Species on record: Mus musculus
Assay: as §1
Assay type: functional
Conditions: not given
Procedure, shortened: as §2

Structure (SMILES) | Reduction
CCCCNC1CCc2ccccc2C1.Cl (configuration not stated) | 20.7%
CNC1CCc2ccccc2C1.Cl (configuration not stated) | 70.2%

Species on record: Rattus norvegicus
Assay: Evaluated for induce circling behavior in the rat expressed as rotational behavior (turns/h); IA = inactive
Assay type: functional, organism-based
Conditions: not given
Procedure, shortened: as §4

Structure (SMILES) | Activity
NC1CCCc2ccccc2C1 (configuration not stated) | inactive
CCCN(CCC)C1CCCc2ccccc2C1 (configuration not stated) | inactive

Species on record: Felis catus
Assay: Evaluated for inhibition of pressor response during central sciatic nerve stimulation in cat
Assay type: functional
Conditions: not given
Procedure, shortened: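 In cats under pentobarbital sodium 30 mg/kg intrathoracic, left femoral arterial pressure was recorded. The central stump of the sectioned right sciatic nerve was stimulated at 4 Hz, 5 ms, supramaximal voltage for 30 s (pressor 30–60 mmHg). Compounds were given iv, followed 1 h, doses stepped by 0.48 log unit; at least six cats. Value is the calculated amount giving 50% pressor inhibition.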

Structure (SMILES) | ED50
CCNC1CCc2ccccc2C1.Cl (configuration not stated) | 2.3 µmol/kg
CCCN(CCC)C1Cc2ccccc2C1.Cl | 0.25 µmol/kg
CCN(CC)C1Cc2ccccc2C1.Cl | 1.14 µmol/kg
CCCN(CCC)C1CCc2ccccc2C1.Cl (configuration not stated) | 0.09 µmol/kg
CN(C)C1CCc2ccccc2C1.Cl (configuration not stated) | 0.16 µmol/kg
CCCNC1CCc2ccccc2C1.Cl (configuration not stated) | 0.9 µmol/kg
CCN(CC)C1CCc2ccccc2C1.Cl (configuration not stated) | 0.35 µmol/kg
